Screening results from PubChem.
Bim-Bcl-W – inhibitors of Bim binding to Bcl-W, primary screen, biochemical, multiplexed, bead-based flow cytometry. Bcl-2-like protein 2 (Homo sapiens), Q92843. Bim peptide-Bcl-W binding. inhibition, % at 10 µM. 190,000 compounds, 0.02% hits. AID 952, 2007;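 further: 0% = bound tracer without compound and 100% = peptide blocker; higher means less fluorescent Bim peptide bound to Bcl-W beads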
Target sequence (Q92843 whole entry, looked up): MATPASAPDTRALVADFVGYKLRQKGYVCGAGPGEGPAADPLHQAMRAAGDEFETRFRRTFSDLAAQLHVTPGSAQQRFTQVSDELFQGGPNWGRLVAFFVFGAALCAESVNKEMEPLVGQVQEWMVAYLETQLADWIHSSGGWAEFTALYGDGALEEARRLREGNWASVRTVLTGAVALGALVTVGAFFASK
Calb biofilm kill – clotrimazole potentiators killing C. albicans biofilm, primary screen, 4-compound mixtures; C. albicans biofilm persisters + clotrimazole, fluorescence viability; primary screen in compound mixtures of four per well; inhibition, % at 7.6 µM; 120,000 compounds, 0.02% hits;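 active means inhibition above 30.3% in the primary screen of four-compound pools, then above 30% when the compound was retested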;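 further: compounds exposed to preformed 24 h biofilms for 48 h; 0% = untreated biofilm control and 100% = clotrimazole plus chlorhexidine kill blank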
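Test system: C. albicans CAF4-2 wild-type biofilms; buffer or medium: RPMI/MOPS medium, pH 7.0; schedule: 24 h biofilm formation, then 48 h compound exposure, 37 °C; detection: Alamar Blue fluorescence; measure: percent inhibition of biofilm viability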
Bfl-1 Bim block – inhibitors of Bim binding to Bfl-1, primary screen, biochemical, multiplexed, bead-based flow cytometry | AID 1008, 2008 | 190,000 compounds, 0.12% hits | Bcl-2-related protein A1 (Homo sapiens), Q16548 | inhibition, % at 10 µM | Bim-Bfl-1 binding inhibition;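 further: 0% = wells without compound plus tracer and 100% = blocker peptide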
Target sequence (Q16548 whole entry, looked up): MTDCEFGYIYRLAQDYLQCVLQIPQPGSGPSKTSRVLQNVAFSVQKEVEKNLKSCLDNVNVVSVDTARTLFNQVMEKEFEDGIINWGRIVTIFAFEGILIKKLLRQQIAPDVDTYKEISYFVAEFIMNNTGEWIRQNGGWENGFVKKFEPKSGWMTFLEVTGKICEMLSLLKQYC
Bim-Bcl-B – inhibitors of Bim-Bcl-B binding, primary screen, biochemical, multiplexed, human Bcl-2 family; Bcl-2-like protein 10 (Homo sapiens), Q9HD36; bead-based flow cytometry, Bim peptide-Bcl-B binding; inhibition, % at 10 µM; 190,000 compounds, 0.073% hits; AID 951, 2007;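 further: 0% = tracer peptide without compound and 100% = reference inhibitor peptide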
Bim-Bcl-XL – inhibitors of Bim-Bcl-XL binding, primary screen, biochemical, multiplexed, bead flow cytometry, human Bcl-XL; Bim peptide-Bcl-XL binding, fluorescence; Bcl-2-like protein 1 (Homo sapiens), Q07817; inhibition, % at 10 µM; 190,000 compounds, 0.04% hits
Target sequence (Q07817 whole entry, looked up): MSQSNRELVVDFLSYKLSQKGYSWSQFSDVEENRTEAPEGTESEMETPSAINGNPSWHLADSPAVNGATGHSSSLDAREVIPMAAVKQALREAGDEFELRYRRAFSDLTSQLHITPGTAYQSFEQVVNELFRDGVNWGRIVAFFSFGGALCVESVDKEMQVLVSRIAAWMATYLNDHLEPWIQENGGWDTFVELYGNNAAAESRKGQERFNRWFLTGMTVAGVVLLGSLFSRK
Bim-Bcl-2 – inhibitors of Bim-Bcl-2 binding, primary screen, biochemical, multiplexed, human Bcl-2 family; Apoptosis regulator Bcl-2 (Homo sapiens), P10415; Bead-based flow cytometry, Bim peptide-Bcl-2 binding; inhibition, % at 10 µM; 190,000 compounds, 0.06% hits; AID 950, 2007; in the data active means inhibition above about 40%;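 further: 0% = no compound wells with probe peptide and 100% = reference peptide inhibitor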
An asterisk follows results filed as active; . = no result shown. A selection: hits, their analogues and other compounds. The true share with any hit is near 0.19%. Unless noted, no stated cut-off is given here; in the data, active means inhibition above about 40%.

SMILES | Bim-Bcl-W | Calb biofilm kill | Bfl-1 Bim block | Bim-Bcl-B | Bim-Bcl-XL | Bim-Bcl-2
O=C(NN=C1CCC(c2ccccc2)CC1)c1cc2c(s1)CCCC2 (stereo unspecified) | -4 | 0 | -10 | -6 | -13 | -1
CCOC(=O)C1CCCN(c2ncnc3c2cnn3-c2cccc(C)c2)C1 (stereo unspecified) | 30 | . | 47* | 26 | 46* | 33
NC(=O)c1sc2nc3c(c(-c4ccco4)c2c1N)CCC3 | 12 | . | 8 | 7 | 14 | 2
Cc1ccc(C)c(NC(=O)C(=O)NCc2ccccn2)c1 | 33 | 10 | 49* | 27 | 46* | 34
CCOC(=O)NC(=O)CSc1nnc(C2CC2)n1Cc1ccco1 | -1 | 13 | -4 | -6 | -4 | -4
c1ccc(Cc2nnc(-c3ccccc3)o2)cc1 | 0 | . | -4 | -4 | 1 | -6
CCN1/C(=C2\SC(=S)N(Cc3ccccc3)C2=O)Sc2ccccc21 | -7 | 7 | -4 | -24 | -7 | 5
CN(C)c1ccc(NC2=C(Cl)C(=O)c3ccccc3C2=O)cc1 | 48* | 17 | 71* | -2 | 9 | 28
Cc1nc2ccccc2n1C1CCN(CC(=O)NCc2ccc(F)cc2)CC1 | 1 | . | 30 | 64* | 1 | 59*
O=C(O)/C=C/C(=O)NNC(=O)c1ccc(Br)cc1 | 27 | 8 | 35 | 24 | 41* | 19
OCC1(CCOc2ccccc2)CCN(C2Cc3ccccc3C2)CC1 | -3 | 6 | -5 | -4 | -4 | -2
Cc1cc(N)ccc1N1CCCC1 | 75* | . | 73* | 87* | 64* | 66*
COc1ccc(C2=Nn3c(nnc3-c3ccccc3OC)SC2)cc1OC | -4 | . | -12 | -5 | -2 | -6
O=C(Nc1nnc(SCc2ccccn2)s1)C1CC(=O)N(c2ccccc2)C1 (stereo unspecified) | 31 | 27 | 34 | 35 | 40* | 28
CCOc1cc(S(=O)(=O)Nc2ccccn2)ccc1F | 22 | . | . | . | 28 | 89*
CC(=O)NS(=O)(=O)c1ccc(NS(=O)(=O)c2ccccc2[N+](=O)[O-])cc1 | . | 18 | . | . | . | .
COc1cccc(C(=O)/C=C/Nc2ccc(S(=O)(=O)Nc3onc(C)c3C)cc2)c1 | 17 | 17 | 53* | 78* | 3 | 82*
O=C(OCc1cnc(Cl)s1)c1cccc(Cl)c1Cl | 12 | . | 51* | 70* | 7 | 76*
Clc1nc(NCc2cccnc2)nc(N2CCOCC2)n1 | 47* | 13 | 22 | 73* | 49* | 23
CNc1ccc(Br)cc(C(=O)/C=C/c2cc(OC)ccc2OC)c1=O | 22 | 13 | 42* | -21 | 26 | 25
COc1ccc2oc(-c3ccccc3)c(C(=O)N3CCOCC3)c2c1 | 8 | . | 60* | 81* | 14 | 80*
COC(=O)c1ccc(C2Nc3cccc4cccc(c34)N2)cc1 | 4 | 7 | 5 | -1 | -1 | 5
O=c1[nH]c(SCc2nc3ccccc3n2Cc2ccccc2)nc2ccccc12 | -4 | . | -2 | -1 | -6 | 0
OCCN1CCN(CCCc2c3c(cc4c2CCC4)CCC3)CC1 | 32 | 12 | 13 | 61* | 32 | 21
CCCNC(=O)Nc1ccc(C(F)(F)F)cc1 | 0 | -14 | -4 | -2 | -5 | -4
SMILES | Bim-Bcl-W | Calb biofilm kill | Bfl-1 Bim block | Bim-Bcl-B | Bim-Bcl-XL | Bim-Bcl-2
O=C1CCCC2(O)C1C(c1cccc(Br)c1)NC(=O)N2Cc1ccccc1 (stereo unspecified) | 39 | 12 | 38 | 39 | 49* | 39
O=C1CSC(c2cccnc2)N1Cc1ccc(Cl)c(Cl)c1 (stereo unspecified) | . | 22 | . | . | . | .
CCN(CCn1cccn1)Cc1c(C(=O)N2C[C@@H](C)O[C@@H](C)C2)nc2ccc(Cl)cn12 | 2 | 21 | -13 | -5 | -2 | -9
CCCCCCCOC(=O)c1nc(Cl)c(Cl)c(N)c1Cl | -4 | 1 | -2 | -8 | -6 | -13
O=C1/C(=C\c2ccc(-c3ccccc3Cl)o2)SC(=S)N1CC1CCCO1 (stereo unspecified) | 18 | . | 17 | -3 | 28 | 45*
CC(NCc1ccc(-c2ccccc2)cc1)C(O)c1ccccc1 (stereo unspecified) | 24 | 6 | 39 | 15 | 40* | 30
Cc1cc2n(c1)CCn1c(C)ccc1-2 | 23 | . | 28 | 40* | 5 | 17
COc1ccc(N(CC(=O)N/N=C/c2ccc3c(c2)OCO3)S(=O)(=O)c2ccccc2)cc1 | -4 | 7 | -4 | -6 | -2 | -5
C/C(=N\NC(=O)COc1ccc(C(C)(C)C)cc1)c1ccc2c(c1)OCCO2 | 48* | 14 | 32 | 88* | 31 | 85*
Cc1ccc(C)c(-n2c(SCC(=O)Nc3nonc3C)nnc2-c2ccoc2C)c1 | -4 | . | -2 | -3 | -3 | -5
O=C(NC1=C(NC2CCS(=O)(=O)C2)C(=O)c2ccccc2C1=O)c1ccccc1 (stereo unspecified) | 22 | 7 | 56* | 7 | 5 | 11
Cc1ccc(-n2[nH]c(C)c(/C=N/Nc3ccc([N+](=O)[O-])cc3[N+](=O)[O-])c2=O)cc1C | 30 | 27 | 42* | 42* | 43* | 25
CCCC(=O)Nc1c(-c2ccccc2)c(=O)c(C)nn1-c1ccc(C)cc1 | . | 22 | . | . | . | .
CC(C)(C#CC(O)(c1ccccc1)c1ccccc1)N1CCCC1 | 0 | -4 | -2 | -2 | 0 | 0
CC(C)NCc1nnc(-c2ccccc2Cl)o1 | 0 | 10 | -2 | -7 | 0 | 0
Cc1nn(-c2ccccn2)c2c1C(=O)C(Br)CC2 (stereo unspecified) | 35 | 12 | 59* | 0 | 12 | 24
NC(=O)COC(=O)c1ccccc1SCC(=O)NC1CCCCCC1 | 0 | 6 | 0 | -3 | 0 | 0
Cc1ccc(SCCCCN2CCNCC2)cc1 | -3 | 9 | 0 | -4 | -5 | 0
Cc1[nH]n(-c2ccccc2)c(=O)c1/C=N/NC(=O)c1cccc([N+](=O)[O-])c1 | -2 | . | -4 | 1 | 0 | -3
Cc1ccc(C)c(NC2=C(Cl)C(=O)OC2OC(C)C)c1 (stereo unspecified) | -1 | 12 | -5 | -1 | -1 | 1
Cc1ccnc2nc(C(=O)OCC(=O)c3c[nH]c4ccccc34)nn12 | . | 22 | . | . | . | .
Cc1ccc(-c2nnc(Cc3ccc(Cl)cc3)o2)cc1 | 35 | . | 67* | 87* | 28 | 92*
CCOC(=O)C1(CC/C(C)=N\NC(N)=O)CC(C)(C)OC1=O (stereo unspecified) | 11 | 14 | 44* | -49 | 18 | 14
